# Legend:
# DNA topoisomerase 1 = target: T1, DNA topoisomerase 1 (Homo sapiens, UniProt P11387); assay: Inhibition of human DNA topoisomerase 1-mediated DNA cleavage assessed as relaxation of supercoiled pBR322 plasmid DNA after 15 mins by densitometer
# T1 sequence (P11387 whole entry): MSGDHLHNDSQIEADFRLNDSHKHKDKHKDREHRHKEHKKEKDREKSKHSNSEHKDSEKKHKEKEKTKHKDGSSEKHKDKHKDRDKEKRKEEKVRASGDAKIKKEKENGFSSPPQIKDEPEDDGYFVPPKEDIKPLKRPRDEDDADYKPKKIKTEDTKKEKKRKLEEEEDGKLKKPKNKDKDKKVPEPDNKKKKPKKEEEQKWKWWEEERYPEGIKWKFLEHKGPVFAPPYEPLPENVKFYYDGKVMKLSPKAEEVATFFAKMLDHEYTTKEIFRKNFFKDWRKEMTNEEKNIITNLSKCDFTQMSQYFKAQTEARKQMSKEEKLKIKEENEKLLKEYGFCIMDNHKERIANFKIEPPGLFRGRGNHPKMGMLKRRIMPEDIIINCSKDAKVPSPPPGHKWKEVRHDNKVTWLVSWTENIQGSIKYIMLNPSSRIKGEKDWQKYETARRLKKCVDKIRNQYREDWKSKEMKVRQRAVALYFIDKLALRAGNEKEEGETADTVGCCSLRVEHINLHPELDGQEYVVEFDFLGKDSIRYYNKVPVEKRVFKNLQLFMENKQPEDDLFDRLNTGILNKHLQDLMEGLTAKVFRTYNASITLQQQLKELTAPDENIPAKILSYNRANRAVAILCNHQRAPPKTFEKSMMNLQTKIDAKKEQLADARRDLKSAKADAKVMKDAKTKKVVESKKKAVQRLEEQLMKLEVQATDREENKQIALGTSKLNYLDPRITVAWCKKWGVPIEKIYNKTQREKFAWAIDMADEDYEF
# MKN-45 [1] = assay: Cytotoxicity against human MKN45 cells after 72 hrs; type: functional, cell-based; conditions: MKN-45, 72 h
# In short: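 MKN-45 human stomach cancer cells were incubated with compound for 72 h. Cytotoxicity was measured by the colorimetric tetrazolium-formazan method and by sulforhodamine B dye staining.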
# DLD-1 = assay: Cytotoxicity against human DLD1 cells after 72 hrs; type: functional, cell-based; conditions: DLD-1, 72 h
# [2] = Safety margin, ratio of LD10 for nude mouse to GID75 for human MX1 cells; type: toxicity, cell-based
# In short: (§1)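 Nude mice carried MKN-45 or MX-1 tumours implanted subcutaneously in a side flank. Compounds were given iv, either five times/week or twice/week for two consecutive weeks. The twice/week arm started once tumours reached 0.2 cm³ or larger. GID75 is the approximate dose giving 75% tumour growth inhibition, and LD10 is the approximate 10% lethal dose at that schedule. Safety margin = LD10/GID75.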
# Mus musculus [3] = assay: Toxicity in human MKN45 cells xenografted iv dosed nude mouse; type: organism-based, MKN-45; conditions: in vivo
# In short: (§2)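 Toxicity was taken as LD10, the approximate dose lethal to 10% of nude mice at the treatment schedule. Mice bore subcutaneous side-flank MKN-45 or MX-1 xenografts and received iv dosing, either five times/week or twice/week for two consecutive weeks.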
# P388/S = assay: Cytotoxicity against mouse P388/S cells after 72 hrs by colorimetric tetrazolium-formazan method; type: functional, cell-based
# In short: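 Murine leukaemia P388 cells were exposed to compound for 72 h. Viability was read by the colorimetric tetrazolium-formazan method.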
# [4] = Safety margin, ratio of LD10 for nude mouse to GID75 for human MKN45 cells; type: toxicity, cell-based; conditions: mkn-45; in short: as §1
# [5] = target: Epidermal growth factor receptor (Homo sapiens, UniProt P00533); assay: Inhibition of EGFR
# Chain of Epidermal growth factor receptor (P00533 whole entry): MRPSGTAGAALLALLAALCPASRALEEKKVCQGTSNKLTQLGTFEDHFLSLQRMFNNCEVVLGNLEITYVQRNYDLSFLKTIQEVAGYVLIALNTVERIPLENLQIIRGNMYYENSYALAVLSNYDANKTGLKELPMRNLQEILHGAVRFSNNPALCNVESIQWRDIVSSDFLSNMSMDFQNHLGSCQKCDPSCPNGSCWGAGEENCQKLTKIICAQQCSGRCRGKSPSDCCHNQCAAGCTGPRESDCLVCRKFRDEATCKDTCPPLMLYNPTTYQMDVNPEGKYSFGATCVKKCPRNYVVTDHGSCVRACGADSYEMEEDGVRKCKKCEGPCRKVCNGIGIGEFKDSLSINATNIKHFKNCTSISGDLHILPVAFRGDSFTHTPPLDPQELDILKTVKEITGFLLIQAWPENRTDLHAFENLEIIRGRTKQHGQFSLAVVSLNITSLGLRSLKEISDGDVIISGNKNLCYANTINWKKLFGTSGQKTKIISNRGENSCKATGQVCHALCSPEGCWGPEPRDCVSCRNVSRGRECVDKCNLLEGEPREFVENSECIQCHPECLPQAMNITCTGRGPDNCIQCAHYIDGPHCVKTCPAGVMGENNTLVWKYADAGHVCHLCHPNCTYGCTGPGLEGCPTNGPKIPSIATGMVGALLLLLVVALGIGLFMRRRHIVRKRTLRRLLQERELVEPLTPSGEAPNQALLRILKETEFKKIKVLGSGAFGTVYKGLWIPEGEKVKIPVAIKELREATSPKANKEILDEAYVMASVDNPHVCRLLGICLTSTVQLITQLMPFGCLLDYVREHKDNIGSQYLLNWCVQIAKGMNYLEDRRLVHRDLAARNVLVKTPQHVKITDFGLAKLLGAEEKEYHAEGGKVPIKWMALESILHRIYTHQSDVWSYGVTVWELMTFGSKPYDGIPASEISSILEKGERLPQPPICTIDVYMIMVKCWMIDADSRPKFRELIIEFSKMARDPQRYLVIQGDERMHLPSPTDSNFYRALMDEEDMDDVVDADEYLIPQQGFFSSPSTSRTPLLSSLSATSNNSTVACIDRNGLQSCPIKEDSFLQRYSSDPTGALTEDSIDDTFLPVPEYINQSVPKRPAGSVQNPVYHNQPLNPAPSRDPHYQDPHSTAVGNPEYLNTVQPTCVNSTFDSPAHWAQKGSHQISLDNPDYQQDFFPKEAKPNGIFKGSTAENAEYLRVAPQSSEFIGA
# In short: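 Kinase-inhibition assay against EGF receptor kinase, with Poly(Glu4Tyr1) as substrate.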
# [6] = Inhibition of PKC
# In short: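 Protein kinase C inhibition assay, with Histone II-As as substrate.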
# MKN-45 [7] = assay: Antitumor activity in human MKN45 cells xenografted iv dosed nude mouse assessed as tumor growth inhibition administered 5 times per week for 2 weeks at tumor growth of >= 0.2 cm2; type: functional
# In short: (§3)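 Human MKN-45 (stomach) or MX-1 (breast) cells implanted subcutaneously into a side flank of nude mice. Compound given iv five times/week. GID₇₅ is the approximate dose giving 75% growth inhibition. LD₁₀ is the approximate 10% lethal dose at that schedule. Safety margin is LD₁₀/GID₇₅.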
# Mus musculus [8] = assay: Toxicity in human MX1 cells xenografted iv dosed nude mouse; type: organism-based; conditions: in vivo; in short: as §2
# MX1 = assay: Antitumor activity in human MX1 cells xenografted iv dosed nude mouse assessed as tumor growth inhibition administered 5 times per week for 2 weeks at tumor growth of >= 0.2 cm2; type: functional; in short: as §3
smiles,measurement,setting,value
O=C1c2c(c3c4ccc(O)cc4n([C@@H]4O[C@H](CO)[C@@H](O)[C@H](O)[C@H]4O)c3c3[nH]c4cc(O)ccc4c23)C(=O)N1NC(CO)CO [EDOTECARIN],EC50,DNA topoisomerase 1,0.051 µM
same,IC50,MKN-45 [1],0.0048 µM
same,IC50,DLD-1,0.07 µM
same,selectivity ratio,[2],> 13
same,LD10,Mus musculus [3],> 1600 mg/m2
same,IC50,P388/S,0.0015 µM
same,selectivity ratio,[4],> 36
same,IC50,[5],> 200 µM
same,IC50,[6],18 µM
same,GID75,MKN-45 [7],45 mg/m2
same,LD10,Mus musculus [8],> 2000 mg/m2
same,GID75,MX1,160 mg/m2

# — ChEMBL document CHEMBL1138509, “Synthesis and biological activities of topoisomerase I inhibitors, 6-arylmethylamino analogues of edotecarin” (J Med Chem, 2009)
